From ChEMBL document CHEMBL4513216, “Probing the Open Global Health Chemical Diversity Library for Multistage-Active Starting Points for Next-Generation Antimalarials” (ACS Infect Dis, 2020)

Assay: Toxicity liver stage against HepG2, at 10uM
Format: cell-based
Parameters: test concentration 10 uM, cell line HepG2-A16-CD81EGFP
Conditions: human, HepG2-A16-CD81EGFP cells; read-out: INHIBITION
In short: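 Uninfected HepG2-A16-CD81EGFP cells, 3 × 10^3 per well, 1536-well, plated on prespotted compound at 10 μM final, parasite-free screening media added to match infected plates; puromycin 10 μM positive, DMSO 0.5% negative; run in parallel with 48 h PbLuc assay at 37 °C, 5% CO2; viability by CellTiter-Glo luminescence, normalized to controls.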

Row | Compound | cytotoxicity at 10 µM
1 | Cn1ccnc1CN1CC[C@@H](NS(C)(=O)=O)[C@@H]1Cc1ccccc1 | -77.2%
2 | Cc1nccc(N[C@H]2CN(C(=O)C3(C#N)CCOCC3)C[C@@H]2C(C)C)n1 | 9.81%
3 | CC[C@H]1CN(C(=O)C2CC2)CC[C@H]1CC(=O)NCCN1CCOCC1 | -7.3%
4 | c1csc(CN2Cc3nccn3CC(Cn3cncn3)C2)c1 (centres undefined) | -136%
5 | Cc1cc(C)c2c(C(=O)N(C)C)cc(-c3cnc(N)nc3)nc2c1 | -8.87%
6 | CCn1ccnc1CN1CCN(Cc2ccc(C#N)cc2)CC1 | -9.62%
7 | CN(C)S(=O)(=O)NCc1nc(-c2cccc(F)c2)c(-c2ccccn2)[nH]1 | -7.76%
8 | CC1CCN(C(=O)Cn2cc(I)cn2)CC1 | 2.19%
9 | O=C(Nc1cnc2n1CCCC2)c1cccc(NC(=O)C2CCCC2)c1 | -5.09%
10 | Cc1ccnc(NC(=O)C2CCCO2)c1 (centres undefined) | -11.3%
11 | O=C(NCc1nncn1C1CC1)C1(c2ccc(F)cc2)CCOCC1 | -10.4%
12 | CCc1ncc2c(n1)CN(C(=O)CCCc1ccc(OC)cc1)C2 | -7.32%
13 | Cc1cccc(CN2C(=O)CC[C@@H]3[C@H]2CCN3Cc2cccnc2)n1 | -74.6%
14 | CC(=O)c1cc(CC(=O)NCc2ccc(CN(C)C)cc2)cs1 | -11.3%
15 | CNc1cc(-c2ccc(COCCN)cc2)c2cc[nH]c2n1 | 5.89%
16 | CC(SCCC(=O)NC(N)=O)c1cccc(F)c1 (centres undefined) | 5.28%
17 | Cc1nc(N2CCOCC2)ncc1-c1cc(O)nc(N2CCCCC2)n1 | 6.2%
18 | COCC(=O)NC[C@]12COC[C@H]1CN(Cc1ccc3c(c1)OCO3)C2 | -112%
19 | CN(C)Cc1cn(CC2CCCN(c3nccc4occc34)C2)nn1 (centres undefined) | -9.67%
20 | CCc1nc(CC)n(CC(=O)N(C)Cc2ccc(F)cc2)n1 | 5.25%
21 | COC(=O)CNC(=O)c1nc(-c2ccccc2OC)c2cnccn12 | 8.6%
22 | COc1cccc(S(=O)(=O)CCN2CCCCC2)c1 | 2.37%

Row | Compound | cytotoxicity at 10 µM
23 | CN1CCN(C=C2N=C(c3cc(-c4ccccc4F)n[nH]3)ON2)CC1 | -4.92%
24 | CC(C(=O)Nc1cccc(Cl)c1)N1CCN(Cc2ncc[nH]2)CC1 (centres undefined) | -8.64%
25 | Cc1ccc(Sc2ccc(CN3CCC4(CC3)NCCNC4=O)o2)cc1 | -6.71%
26 | COCCN1CC(=O)c2sc(NCc3ccccc3)nc2C1 | -6.77%
27 | OC1(CNc2cc(C(F)(F)F)nc3ccccc23)CCOCC1 | -11.3%
28 | Cc1ccc(CCC(=O)N2CCCC(c3cc(C(N)=O)[nH]n3)C2)cc1 (centres undefined) | -4.33%
29 | COc1ccc(OC)c(CNCc2c(C)nc3sc(C)cn23)c1 | 7.06%
30 | c1cnnc(N2CCCC(NCc3ccncc3)C2)c1 (centres undefined) | -5.39%
31 | CS(=O)(=O)N1CCCC(C(=O)Nc2cnn(Cc3ccc(Cl)cc3)c2)C1 (centres undefined) | -6.5%
32 | O=C(c1cscn1)N1CCC2(CCN(Cc3nccs3)CC2)C1 | -69%
33 | CCOc1ccccc1CC(=O)N1C[C@@H](C(=O)O)[C@H](C2CC2)C1 | 1.12%
34 | Cc1ccc(N2CCC3(CC2)CC(OCC(=O)N(C)C)CO3)nn1 (centres undefined) | -7.59%
35 | CCOCCOC(C)C(=O)NCc1cn2cc(Cl)ccc2n1 (centres undefined) | 8.82%
36 | CC[C@@H](c1ccccc1)n1c(CN)n[nH]c1=O | -4.34%
37 | Cc1cccc(CN2CCCC3(CCN(CC4CCCO4)CC3)C2)n1 (centres undefined) | -121%
38 | Cc1cccc(C)c1OCCCN1CCN(CC2CCCO2)CC1 (centres undefined) | 9.09%
39 | CC(=O)NCC(=O)N1CCn2cc(CN(C)Cc3ccco3)nc2C1 | 4.81%
40 | COc1cccn(CC(=O)N(C)Cc2ccoc2)c1=O | -9.93%
41 | CN(C)CCCC(=O)NC1CC(C)(C)Cc2nc(C(C)(C)C)ncc21 (centres undefined) | 15.2%
42 | CCc1nc(N)nc(N2CCCC3(CCOCC3)C2)c1C | -123%
43 | CC1=N[C@@]2(CC[C@@H]3CN(C(=O)Nc4ccc(F)cc4)C[C@@H]32)C(=O)N1C | 8.1%
44 | Cc1ccc(OC2(C(=O)NC(C)Cc3ccncc3)CCNCC2)cc1 (centres undefined) | -9.89%
